From paper PMC5548977 (ESMO Open, 2017)

Legend:
[1] = system: patients with advanced solid tumours; test: Phase I dose-escalation study: adverse events, dose-limiting toxicities, MTD; type: in vivo, human
Procedure, shortened: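 Dosing was intravenous on days 1, 8 and 15 every 28 days, with dose by BSA (actual weight) recalculated each cycle. Escalation started at 20 mg/m2 with one patient per level, doubling until ≥grade 2 toxicity, then 3+3, across nine cohorts up to 780 mg/m2, with an expansion cohort at MTD. Dexamethasone 10 mg IV plus IV 5-HT antagonist premedication was recommended. AEs/DLTs were graded by NCI CTCAE V.3.0 and followed 30 days post-treatment.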

[2] = Pharmacokinetics: total ruthenium in plasma by ICP-MS, cycle 1; type: in vivo, human
Procedure, shortened: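 Cycle 1 plasma was taken on days 1, 2 and 8, pre-infusion and at 15 min, 30 min, 1, 2, 4, 6–8, 10–12 and 24 hours post-infusion, plus pre-dose day 8. Total ruthenium (free and bound) was measured by ICP-MS. Drug was reconstituted in normal saline and given intravenously over 30 min (<500 mL) or 60–90 min (>500 mL). Parameters were derived from concentration–time data and summarised descriptively.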

advanced solid tumours = test: Anti-tumour activity, tumour response by CT; type: in vivo, human
Procedure, shortened: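 Adult patients with refractory advanced solid tumours got intravenous infusions on days 1, 8 and 15 of 28-day cycles, at 20–780 mg/m2. CT response assessment was done at baseline and every two cycles per RECIST V.1.1. Disease control was defined as CR, PR or SD. Evaluable patients had at least one response assessment. Treatment continued until confirmed PD. Analysis was descriptive.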

GRP78 = settings: tumour cells; independent preclinical studies; cited from earlier work
[3] = system: drug-resistant PDAC cells; settings: cited from earlier work
[4] = system: metastatic osteosarcoma cells; settings: ex vivo lung metastases model; cited from earlier work
[5] = in vitro, combination with different classes of cancer drugs; ref 23 24; cited from earlier work
[6] = ref 9 10, cited from earlier work
[7] = 10 patients with disease control
[8] = efficacy-evaluable population (n=38)

[Cl][Ru-]([Cl])([Cl])[Cl].[Na+].c1ccc2[nH]ncc2c1.c1ccc2[nH]ncc2c1 [IT-139, sodium trans-(tetrachlorobis(1H-indazole)ruthenate(III))]
Any adverse event, patients ([1]; 20 mg/m^2 (n=1)): 1
Maximum severity of adverse event Grade 1, patients ([1]; 20 mg/m^2 (n=1)): 1
Related adverse event (related to study drug as assessed by the investigator), patients ([1]; 20 mg/m^2 (n=1)): 1
Any adverse event, patients ([1]; 40 mg/m^2 (n=1)): 1
Maximum severity of adverse event Grade 2, patients ([1]; 40 mg/m^2 (n=1)): 1
Related adverse event (related to study drug as assessed by the investigator), patients ([1]; 40 mg/m^2 (n=1)): 1
Any adverse event, patients ([1]; 80 mg/m^2 (n=1)): 1
Maximum severity of adverse event Grade 1, patients ([1]; 80 mg/m^2 (n=1)): 1
Related adverse event (related to study drug as assessed by the investigator), patients ([1]; 80 mg/m^2 (n=1)): 1
Any adverse event, patients ([1]; 160 mg/m^2 (n=1)): 1
Maximum severity of adverse event Grade 1, patients ([1]; 160 mg/m^2 (n=1)): 1
Related adverse event (related to study drug as assessed by the investigator), patients ([1]; 160 mg/m^2 (n=1)): 1
Any serious adverse event, patients ([1]; 320 mg/m^2 (n=7)): 4
Discontinued treatment due to adverse event, patients ([1]; 320 mg/m^2 (n=7)): 1
Maximum severity of adverse event Grade 1, patients ([1]; 320 mg/m^2 (n=7)): 1
Maximum severity of adverse event Grade 2, patients ([1]; 320 mg/m^2 (n=7)): 3
Maximum severity of adverse event Grade 3, patients ([1]; 320 mg/m^2 (n=7)): 3
Maximum severity of adverse event ≥ Grade 3, patients ([1]; 320 mg/m^2 (n=7)): 3
Related adverse event (related to study drug as assessed by the investigator), patients ([1]; 320 mg/m^2 (n=7)): 7
Related serious adverse event, patients ([1]; 320 mg/m^2 (n=7)): 1
Any adverse event, patients ([1]; 420 mg/m^2 (n=5)): 5
Any serious adverse event, patients ([1]; 420 mg/m^2 (n=5)): 1
Discontinued treatment due to adverse event, patients ([1]; 420 mg/m^2 (n=5)): 2
Maximum severity of adverse event Grade 1, patients ([1]; 420 mg/m^2 (n=5)): 1
Maximum severity of adverse event Grade 2, patients ([1]; 420 mg/m^2 (n=5)): 2
Maximum severity of adverse event Grade 3, patients ([1]; 420 mg/m^2 (n=5)): 2
Maximum severity of adverse event ≥ Grade 3, patients ([1]; 420 mg/m^2 (n=5)): 2
Related adverse event (related to study drug as assessed by the investigator), patients ([1]; 420 mg/m^2 (n=5)): 4
Any adverse event, patients ([1]; 500 mg/m^2 (n=3)): 3
Maximum severity of adverse event Grade 1, patients ([1]; 500 mg/m^2 (n=3)): 1
Maximum severity of adverse event Grade 2, patients ([1]; 500 mg/m^2 (n=3)): 2
Related adverse event (related to study drug as assessed by the investigator), patients ([1]; 500 mg/m^2 (n=3)): 2
Any serious adverse event, patients ([1]; 625 mg/m^2 (n=18)): 6
Discontinued treatment due to adverse event, patients ([1]; 625 mg/m^2 (n=18)): 2
Maximum severity of adverse event Grade 1, patients ([1]; 625 mg/m^2 (n=18)): 4
Maximum severity of adverse event Grade 2, patients ([1]; 625 mg/m^2 (n=18)): 4
Maximum severity of adverse event Grade 3, patients ([1]; 625 mg/m^2 (n=18)): 9
Maximum severity of adverse event Grade 5, patients ([1]; 625 mg/m^2 (n=18)): 1
Maximum severity of adverse event ≥ Grade 3, patients ([1]; 625 mg/m^2 (n=18)): 10
Related serious adverse event, patients ([1]; 625 mg/m^2 (n=18)): 1
duration of QTc prolongation after infusion ([1]; 780 mg/m^2): up to 10 hours
Any adverse event, patients ([1]; 780 mg/m^2 (n=9)): 9
Any serious adverse event, patients ([1]; 780 mg/m^2 (n=9)): 4
Maximum severity of adverse event Grade 1, patients ([1]; 780 mg/m^2 (n=9)): 1
Maximum severity of adverse event Grade 2, patients ([1]; 780 mg/m^2 (n=9)): 4
Maximum severity of adverse event Grade 3, patients ([1]; 780 mg/m^2 (n=9)): 3
Maximum severity of adverse event Grade 5, patients ([1]; 780 mg/m^2 (n=9)): 1
Maximum severity of adverse event ≥ Grade 3, patients ([1]; 780 mg/m^2 (n=9)): 4
Related adverse event (related to study drug as assessed by the investigator), patients ([1]; 780 mg/m^2 (n=9)): 9
Related serious adverse event, patients ([1]; 780 mg/m^2 (n=9)): 2
overall tolerability ([1]; 20 to 780 mg/m^2): well tolerated
cumulative toxicity ([1]; across dose levels): no evidence of cumulative toxicity
drug-related renal toxicity ([1]; all dose levels): no evidence of drug-related renal toxicity
MTD (maximum-tolerated dose) ([1]; i.v. infusion days 1, 8 and 15 every 28 days): 625 mg/m^2
effect on platelets or white blood cells ([1]; in vivo): no effect on platelets or white blood cells
patients with an AE that led to treatment discontinuation ([1]; n=46, all dose levels): 11%
PR prolongation ([1]; no control group, chance effect not excluded): evidence for PR prolongation
Creatine clearance ([1]; over time, all dose levels): stable over time and across all dose levels
serum discolouration at blood draw ([1]; three patients (four blood draws), without any clinical correlates): discoloured serum, green in colour
Any serious adverse event, patients ([1]; total patients (n=46)): 15
Discontinued treatment due to adverse event, patients ([1]; total patients (n=46)): 5
Maximum severity of adverse event Grade 1, patients ([1]; total patients (n=46)): 11
Maximum severity of adverse event Grade 5, patients ([1]; total patients (n=46)): 2
Maximum severity of adverse event ≥ Grade 3, patients ([1]; total patients (n=46)): 19
Related serious adverse event, patients ([1]; total patients (n=46)): 4
mean half-life (t1/2) ([2]; across dose levels, may not represent true terminal half-life): 113 h
pharmacokinetic linearity ([2]; across the dose range evaluated (20-780 mg/m^2)): first-order linear pharmacokinetics
dose dependence of PK parameters ([2]; in vivo): increased proportionally with dose
mean total clearance (CLtotal) ([2]; in vivo): 164 mL/h
percentage of the administered dose excreted in the urine (mean) ([2]; in vivo): 1.14%
patients with target lesion size reductions (advanced solid tumours; 8 of 38 efficacy-evaluable patients): 21%
median duration of disease control (advanced solid tumours; [7]): 9 weeks
range of duration of disease control (advanced solid tumours; [7]): 1–98 weeks
duration of SD from initiation of therapy until PD (advanced solid tumours; carcinoid patient continued on compassionate use protocol): 54 weeks
number of patients with PR (advanced solid tumours; [8]): 1
number of patients with SD (advanced solid tumours; [8]): 9
disease control in patients with carcinoid neuroendocrine tumours (advanced solid tumours; one PR and two SDs): three of five patients had disease control
single-agent anti-tumour activity (advanced solid tumours; weekly i.v. days 1, 8 and 15 of every 28-day cycle): modest anti-tumour activity
effect on stress induction of GRP78 (GRP78): suppressing the stress induction of GRP78 in tumour cells
effect on GRP78 chemoresistance ([3]; PDAC model): inhibits GRP78 chemoresistance
sensitivity to cytotoxic drugs ([3]; in combination with gemcitabine, drug-resistant PDAC cells): sensitivity to cytotoxic drugs was restored
tumour burden [4]: decrease in tumour burden after treatment
synergy in combination [5]: marked synergy

imidazolium-(trans-DMSO-imidazole-tetrachlororuthenate) [NAMI-A]
tolerability ([6]; monotherapy, clinic trials): moderately tolerated
activity in combination ([6]; phase I/II combination study with gemcitabine): less activity in combination than with gemcitabine therapy alone
